In ChEMBL document CHEMBL4406846, “Development of novel multipotent compounds modulating endocannabinoid and dopaminergic systems” (Eur J Med Chem, 2019):
Values after ≈ are worked out from the molar mass of the structure shown. Active and inactive are the calls of the source. The rule behind the calls is not given here.

Columns and labels:
[1] = molecular target: T1, Fatty-acid amide hydrolase 1 (Mus musculus, UniProt O08914); assay: Inhibition of FAAH in mouse brain membranes using [14C]-AEA as substrate incubated for 15 mins by scintillation counting method; assay type: cell membranes
T1 sequence (O08914 whole entry): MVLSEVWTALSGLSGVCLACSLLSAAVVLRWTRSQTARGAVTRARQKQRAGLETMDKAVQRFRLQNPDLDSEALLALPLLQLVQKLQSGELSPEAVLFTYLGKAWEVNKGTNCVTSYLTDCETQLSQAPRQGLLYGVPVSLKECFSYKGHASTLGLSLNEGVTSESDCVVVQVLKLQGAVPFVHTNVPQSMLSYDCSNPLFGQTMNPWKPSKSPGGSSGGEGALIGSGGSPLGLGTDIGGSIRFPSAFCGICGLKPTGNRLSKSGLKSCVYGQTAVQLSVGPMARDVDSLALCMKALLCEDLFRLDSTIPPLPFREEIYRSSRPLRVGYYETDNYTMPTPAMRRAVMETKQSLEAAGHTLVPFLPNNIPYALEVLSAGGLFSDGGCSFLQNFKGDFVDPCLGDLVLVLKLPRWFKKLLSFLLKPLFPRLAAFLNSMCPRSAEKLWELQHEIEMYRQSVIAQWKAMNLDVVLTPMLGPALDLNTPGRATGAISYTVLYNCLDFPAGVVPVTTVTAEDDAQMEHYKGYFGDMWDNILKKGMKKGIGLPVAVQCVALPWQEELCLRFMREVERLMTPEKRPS

[2] = molecular target: T1, Fatty-acid amide hydrolase 1; assay: Inhibition of FAAH in mouse brain membranes assessed as inhibitory constant using [14C]-AEA as substrate incubated for 15 mins by scintillation counting method; assay type: cell membranes
Outline: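 Mouse brain incubated with 10 μM [¹⁴C]AEA at 37 °C for 15 min, pH 9.0, compound added to the medium. Stopped with chloroform/methanol 2:1; [¹⁴C]ethanolamine released into the aqueous phase measured. Mean of at least three experiments.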

D(2) dopamine receptor = D(2) dopamine receptor (Homo sapiens, UniProt P14416); assay: Displacement of [3H]-spiperone from human D2 receptor expressed in CHO cells co-expressing Galpha16 incubated for 120 mins by liquid scintillation counting method; assay type: cell-based
Chain of D(2) dopamine receptor (P14416 whole entry): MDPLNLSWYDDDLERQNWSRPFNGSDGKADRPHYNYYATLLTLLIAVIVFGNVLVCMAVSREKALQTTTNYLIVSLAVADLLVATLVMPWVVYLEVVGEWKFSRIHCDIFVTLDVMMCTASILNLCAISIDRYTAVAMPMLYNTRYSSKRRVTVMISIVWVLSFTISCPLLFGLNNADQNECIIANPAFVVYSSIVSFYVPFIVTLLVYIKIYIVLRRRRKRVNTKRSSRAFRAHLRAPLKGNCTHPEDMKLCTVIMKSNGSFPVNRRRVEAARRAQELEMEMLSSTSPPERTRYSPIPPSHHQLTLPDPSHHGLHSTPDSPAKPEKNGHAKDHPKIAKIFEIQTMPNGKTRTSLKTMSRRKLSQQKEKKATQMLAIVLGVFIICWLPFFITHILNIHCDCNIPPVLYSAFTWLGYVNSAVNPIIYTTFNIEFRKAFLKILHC
Outline: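 Membranes from CHO cells expressing hD2 with Gα16; 2 μg protein/well, 0.08 nM [³H]-spiperone final, 23 °C for 120 min. Stopped by rapid filtration on PEI-soaked GF/B filters, bound radioactivity counted; Ki by Cheng-Prusoff; at least three experiments.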

D(3) dopamine receptor = D(3) dopamine receptor (Homo sapiens, UniProt P35462); assay: Displacement of [3H]-spiperone from human D3 receptor expressed in CHO cells co-expressing Galpha16 incubated for 120 mins by liquid scintillation counting method; assay type: cell-based
Chain of D(3) dopamine receptor (P35462 whole entry): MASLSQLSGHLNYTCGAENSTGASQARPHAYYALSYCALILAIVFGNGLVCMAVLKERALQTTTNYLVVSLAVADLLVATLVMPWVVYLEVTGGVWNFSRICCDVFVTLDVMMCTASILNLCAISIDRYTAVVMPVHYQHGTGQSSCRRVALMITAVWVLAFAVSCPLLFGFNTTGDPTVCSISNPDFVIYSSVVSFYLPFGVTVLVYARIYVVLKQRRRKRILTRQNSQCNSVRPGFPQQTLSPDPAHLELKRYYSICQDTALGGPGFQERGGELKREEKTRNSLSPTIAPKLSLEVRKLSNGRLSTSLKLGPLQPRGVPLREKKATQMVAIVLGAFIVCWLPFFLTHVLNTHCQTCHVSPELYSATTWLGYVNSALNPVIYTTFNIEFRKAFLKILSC

[3] = molecular target: Voltage-gated inwardly rectifying potassium channel KCNH2 (Homo sapiens, UniProt Q12809); assay: Inhibition of human ERG expressed in HEK293 cells […] by patch clamp assay; assay type: cell-based
Chain of Voltage-gated inwardly rectifying potassium channel KCNH2 (Q12809 whole entry): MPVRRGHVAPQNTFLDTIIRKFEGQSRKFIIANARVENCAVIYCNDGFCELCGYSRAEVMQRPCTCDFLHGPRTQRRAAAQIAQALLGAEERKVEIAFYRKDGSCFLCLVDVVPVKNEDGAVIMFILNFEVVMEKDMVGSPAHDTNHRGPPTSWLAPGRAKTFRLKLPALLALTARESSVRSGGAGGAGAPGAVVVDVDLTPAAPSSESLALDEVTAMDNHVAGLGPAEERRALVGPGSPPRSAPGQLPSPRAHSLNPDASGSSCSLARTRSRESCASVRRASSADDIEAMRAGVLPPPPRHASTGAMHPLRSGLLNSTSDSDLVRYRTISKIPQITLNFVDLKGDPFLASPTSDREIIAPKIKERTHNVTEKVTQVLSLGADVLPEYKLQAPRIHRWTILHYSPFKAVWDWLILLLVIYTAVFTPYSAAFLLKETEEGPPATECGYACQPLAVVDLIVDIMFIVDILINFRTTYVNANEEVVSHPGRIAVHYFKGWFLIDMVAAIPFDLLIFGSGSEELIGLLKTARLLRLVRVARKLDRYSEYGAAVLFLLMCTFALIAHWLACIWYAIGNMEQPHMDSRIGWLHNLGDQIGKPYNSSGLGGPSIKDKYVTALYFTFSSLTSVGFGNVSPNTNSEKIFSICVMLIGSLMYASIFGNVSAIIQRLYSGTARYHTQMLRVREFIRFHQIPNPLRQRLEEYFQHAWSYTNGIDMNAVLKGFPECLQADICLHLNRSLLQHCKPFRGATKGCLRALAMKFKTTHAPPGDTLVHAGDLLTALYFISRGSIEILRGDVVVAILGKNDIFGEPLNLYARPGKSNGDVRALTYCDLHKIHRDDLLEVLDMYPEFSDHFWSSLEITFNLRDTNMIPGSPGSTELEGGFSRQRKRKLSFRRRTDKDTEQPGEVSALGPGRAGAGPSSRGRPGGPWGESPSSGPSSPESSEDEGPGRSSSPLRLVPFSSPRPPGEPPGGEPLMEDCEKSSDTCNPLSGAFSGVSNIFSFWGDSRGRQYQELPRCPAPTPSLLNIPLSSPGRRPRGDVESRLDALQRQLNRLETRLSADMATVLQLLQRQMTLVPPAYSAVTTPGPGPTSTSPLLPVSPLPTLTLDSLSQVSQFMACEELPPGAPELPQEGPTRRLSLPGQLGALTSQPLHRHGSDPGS
Outline: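 HEK293 cells stably expressing hERG under a tetracycline-inducible promoter (10 μg/mL tetracycline for 24, 48 or 72 h). Automated patch clamp, tail current; 0.1, 1 and 10 μM in 0.1% DMSO after 3 min vehicle, 5 min exposure. Residual current vs vehicle gives % inhibition; IC50 estimated; at least two cells.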

[4] = Solubility of compound in DMSO at pH 3 incubated for […] by HPLC/UV/DAD analysis; assay type: physicochemical
Outline: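 10 mM DMSO stock diluted to 250 μM (2.5% DMSO) in 50 mM acetic acid (pH 3.0) or 50 mM PBS (pH 7.4). Shaken 24 h at 25 °C, filtered, diluted 1:2 and quantified by HPLC-UV at 254 nm against a 250 μM standard; triplicate average.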

[5] = Chemical stability of compound in DMSO assessed as remaining compound at pH 3 incubated for 24 hrs by HPLC/UV/DAD analysis; assay type: physicochemical; settings: read-out: Stability
Outline: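 Samples at 250 μM (2.5% DMSO) in 50 mM acetic acid, pH 3.0, held 24 h at 25 °C. HPLC/UV/DAD peak area at 254 nm after 24 h divided by area at T0 × 100; triplicate average.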

NIH3T3 = assay: Cytotoxicity against mouse NIH/3T3 cells assessed as cell viability incubated for 24 hrs by neutral red uptake based assay; settings: NIH3T3, 24 h
Outline: (§1)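 NIH3T3 or U-373-MG cells grown in DMEM with 10% FCS at 37 °C, 5% CO2; compound from DMSO stock diluted in complete medium, 4–100 μM, 24 h. Viability by Neutral Red Uptake (3 h NR loading, acetic acid/ethanol extraction, A540), normalised to % control; IC50 reported. Three experiments in six replicates, Student's t test.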

U373 MG = assay: Cytotoxicity against human U373MG cells assessed as cell viability incubated for 24 hrs by neutral red uptake based assay; design: species or system U-373MG ATCC; outline: as §1
[6] = Metabolic stability in rat liver microsomes assessed as apparent decay constant at 5 uM incubated for 60 mins by UV-Vis spectrophotometry; assay type: ADME, Microsome; settings: 1 h
[7] = Metabolic stability in rat liver microsomes assessed as intrinsic clearance at 5 uM incubated for 60 mins by UV-Vis spectrophotometry; assay type: ADME, Microsome; settings: read-out: CLH
[8] = Metabolic stability in rat liver microsomes assessed as half life at 5 uM incubated for 60 mins by UV-Vis spectrophotometry; assay type: ADME, Microsome
[9] = Metabolic stability in human liver microsomes assessed as apparent decay constant at 5 uM incubated for 60 mins by UV-Vis spectrophotometry; assay type: ADME, Microsome; settings: 1 h
[10] = Metabolic stability in human liver microsomes assessed as intrinsic clearance at 5 uM incubated for 60 mins by UV-Vis spectrophotometry; assay type: ADME, Microsome; settings: read-out: CLH
[11] = Metabolic stability in human liver microsomes assessed as half life at 5 uM incubated for 60 mins by UV-Vis spectrophotometry; assay type: ADME, Microsome
IMR-32 [12] = assay: Cytotoxicity against human IMR32 cells at 0.1 to 50 uM incubated for 24 hrs by LDH release assay; assay type: cell-based; settings: imr-32, 24 h
Outline: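 IMR 32 cells exposed 24 h to 0.1, 0.5, 1, 5, 10 and 50 μM; LDH release expressed as percent of maximal release from Triton X-100-treated cells (100%). Samples run at least in triplicate, mean ± SD.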

IMR-32 [13] = assay: Antiinflammatory activity in human IMR32 cells assessed as reduction in LPS-induced NF-kappaB-DNA binding at 0.5 and 1 uM preincubated for 24 hrs followed by LPS stimulation and measured after 30 mins by ELISA; assay type: functional, cell-based
Outline: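 IMR 32 cells pre-treated 24 h at 0.5 and 1 μM, then challenged with 100 μg/mL LPS for 30 min; NF-κB p65 binding of nuclear extracts to the DNA consensus sequence measured. Mean ± SEM of 3 independent experiments.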

IMR-32 [14] = assay: Antiinflammatory activity in human IMR32 cells assessed as reduction in LPS-induced NF-kappaB-DNA binding at 0.5 and 1 uM preincubated for 24 hrs followed by LPS stimulation and measured after 30 mins by immunoblot analysis; assay type: functional, cell-based
[15] = Retention time of compound in human liver microsomes incubated for 30 mins by HPLC analysis; assay type: ADME, Microsome; settings: 0.5 h
[16] = molecular target: Cannabinoid receptor 1 (Mus musculus) (UniProt P47746); assay: Displacement of [3H]CP55, 940 from mouse brain membrane CB1 receptor
Chain of Cannabinoid receptor 1 (Mus musculus) (P47746 whole entry): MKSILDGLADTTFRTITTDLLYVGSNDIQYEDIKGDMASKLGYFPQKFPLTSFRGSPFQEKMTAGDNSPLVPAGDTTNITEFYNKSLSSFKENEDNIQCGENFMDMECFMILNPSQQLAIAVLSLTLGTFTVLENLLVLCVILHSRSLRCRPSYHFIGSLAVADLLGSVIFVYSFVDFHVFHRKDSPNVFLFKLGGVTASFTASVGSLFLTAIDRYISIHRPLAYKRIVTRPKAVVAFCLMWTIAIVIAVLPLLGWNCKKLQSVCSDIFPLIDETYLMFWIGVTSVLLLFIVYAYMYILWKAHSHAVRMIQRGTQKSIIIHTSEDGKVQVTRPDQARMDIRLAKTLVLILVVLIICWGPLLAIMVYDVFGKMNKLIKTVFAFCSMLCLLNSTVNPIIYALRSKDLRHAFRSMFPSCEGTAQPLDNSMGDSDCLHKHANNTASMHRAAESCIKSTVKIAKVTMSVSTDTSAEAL
Outline: (§2)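 Mouse brain membrane fraction (18000×g pellet) in 50 mM Tris-HCl, 2 mM Tris-EDTA, 3 mM MgCl2, pH 7.4. Rapid filtration binding with the agonist [³H]CP55,940; nonspecific binding defined with 1 μM unlabelled agonist; compound added directly to the incubation.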

[17] = molecular target: Cannabinoid receptor 2 (Mus musculus) (UniProt P47936); assay: Displacement of [3H]CP55, 940 from mouse brain membrane CB2 receptor; outline: as §2
Chain of Cannabinoid receptor 2 (Mus musculus) (P47936 whole entry): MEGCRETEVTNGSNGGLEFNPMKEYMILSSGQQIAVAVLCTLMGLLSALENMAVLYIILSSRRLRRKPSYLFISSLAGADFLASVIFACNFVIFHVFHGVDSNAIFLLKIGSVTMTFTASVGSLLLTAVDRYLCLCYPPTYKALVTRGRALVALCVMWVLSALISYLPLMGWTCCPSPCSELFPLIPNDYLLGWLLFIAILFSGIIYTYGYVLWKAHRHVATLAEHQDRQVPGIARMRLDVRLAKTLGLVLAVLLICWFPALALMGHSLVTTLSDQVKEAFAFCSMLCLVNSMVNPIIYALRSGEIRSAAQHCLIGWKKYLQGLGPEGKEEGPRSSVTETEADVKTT

[18] = molecular target: T2, Monoglyceride lipase (Mus musculus) (UniProt O35678); assay: Inhibition of MAGL in mouse brain assessed as release of [3H]glycerol using [3H]-2-OG as substrate incubated for 30 mins by scintillation counting method; assay type: tissue-based
T2 sequence (whole entry): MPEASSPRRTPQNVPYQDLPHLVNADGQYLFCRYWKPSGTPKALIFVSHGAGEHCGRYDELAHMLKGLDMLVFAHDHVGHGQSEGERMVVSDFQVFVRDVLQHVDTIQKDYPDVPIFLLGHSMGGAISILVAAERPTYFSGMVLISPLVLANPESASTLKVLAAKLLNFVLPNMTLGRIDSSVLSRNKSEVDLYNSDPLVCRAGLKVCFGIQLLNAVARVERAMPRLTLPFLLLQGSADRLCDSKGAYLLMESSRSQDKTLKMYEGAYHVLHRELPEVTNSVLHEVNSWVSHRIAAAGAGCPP
Outline: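 Mouse brain homogenised in 50 mM sodium phosphate pH 8.0 with 0.32 M sucrose, spun sequentially up to 100,000×g. Final supernatant incubated with 10 μM [³H]2-OG at 37 °C for 30 min; stopped with chloroform/methanol and aqueous [³H]glycerol scintillation-counted.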

[19] = Mutagenicity in Salmonella typhimurium TA100 assessed as number of revertants at 5 to 230 uM incubated for 2 days by AMES test; assay type: toxicity; settings: salmonella enterica subsp. enterica serovar typhimurium, 48 h
[20] = Mutagenicity in Salmonella typhimurium TA100 assessed as number of revertants in presence of liver S9 fraction at 5 to 230 uM incubated for 2 days by AMES test; assay type: toxicity, subcellular; settings: salmonella enterica subsp. enterica serovar typhimurium, s9, 48 h
[21] = Mutagenicity in Salmonella typhimurium TA98 assessed as number of revertants at 5 to 230 uM incubated for 2 days by AMES test; assay type: toxicity; settings: salmonella enterica subsp. enterica serovar typhimurium, 48 h
[22] = Mutagenicity in Salmonella typhimurium TA98 assessed as number of revertants in presence of liver S9 fraction at 5 to 230 uM incubated for 2 days by AMES test; assay type: toxicity, subcellular; settings: salmonella enterica subsp. enterica serovar typhimurium, s9, 48 h

SMILES: NC(=O)c1cn(-c2cccc(OC(=O)NCCN3CCN(c4ccccc4)CC3)c2)nn1
- IC50 [1]: 757 nM
- Ki [2]: 194 nM

SMILES: Cc1cc(C(N)=O)c(-c2cccc(OC(=O)NCCCN3CCN(c4ccccc4)CC3)c2)o1
- IC50 [1]: 62 nM
- Ki [2]: 16 nM
- Ki (D(2) dopamine receptor): 29 nM
- Ki (D(3) dopamine receptor): 19 nM
- IC50 [3]: 1100 nM

SMILES: Cc1cc(C(N)=O)c(-c2cccc(OC(=O)NCCN3CCN(c4ccccc4)CC3)c2)s1
- IC50 [1]: 26 nM
- Ki [2]: 6.88 nM
- Ki (D(2) dopamine receptor): 214 nM
- Ki (D(3) dopamine receptor): 148 nM
- IC50 [3]: 280 nM

SMILES: NC(=O)c1ccn(-c2cccc(OC(=O)NCCCCCCc3ccccc3)c2)c1
- solubility [4]: 465 µM (≈ 189 µg/mL)
- remaining at 24 h [5]: 92.1%
- IC50 (NIH3T3): 75000 nM
- IC50 (U373 MG): 50000 nM
- K [6]: 0.01379 ×10⁻¹ /min
- microsomal CLint at 5 µM [7]: 23.4 µL/min/mg
- half-life at 5 µM [8]: 50.3 min
- K [9]: 0.02496 ×10⁻¹ /min
- microsomal CLint at 5 µM [10]: 41.6 µL/min/mg
- half-life at 5 µM [11]: 27.8 min
- Activity (IMR-32 [12]): Non-Toxic
- Activity (IMR-32 [13]): Active
- Activity (IMR-32 [14]): Active
- Retention_time [15]: 13.72 min

SMILES: NC(=O)c1ccn(-c2cccc(OC(=O)NCCN3CCN(c4ccccc4)CC3)c2)c1
- IC50 [1]: 58 nM
- Ki [2]: 16 nM
- Ki (D(2) dopamine receptor): 186 nM
- Ki (D(3) dopamine receptor): 105 nM
- IC50 [3]: 5300 nM
- inhibition [16]: inactive
- inhibition [17]: inactive
- inhibition [18]: inactive
- IC50 (NIH3T3): 5000 nM
- Activity [19]: Non-Toxic
- Activity [20]: Non-Toxic
- Activity [21]: Non-Toxic
- Activity [22]: Non-Toxic
